Assay results from different studies.
Each line is one published result; the experiments were not run side by side.
Target: Vascular endothelial growth factor receptor 2 (KDR, Homo sapiens, UniProt P35968)
Read-out: enzyme activity
Mode: inhibitor

Compound | technique | tested at | remaining activity
O=C(Nc1cnn(-c2csc(C(=O)NC3COC3)c2)c1)Nc1c(F)cccc1Cl | – | 5 µM | 88.3%
CCCOc1ccc(OC)c(F)c1C(=O)c1ccc(C(=O)N[C@@H]2CNC[C@H]2NC(=O)c2ccc3[nH]ncc3c2)cc1 | – | 10 µM | 74%
COc1ccc(NC(=O)c2c(Nc3ccccc3)sc(C#N)c2NC(=O)CNc2ccc([N+](=O)[O-])cc2)cc1 | – | 0.1 µM | 86.1%
Cc1cnc(NC2CCOCC2)nc1-n1cnc(C(=O)NC(CN)c2cc(F)cc(Cl)c2)c1 (stereo not shown) | radiometric | 1 µM | 85%
COc1ccc(NC(=O)c2c(Nc3ccccc3)sc(C#N)c2NC(=O)CNc2ccc(Cl)cc2)cc1 | – | 100 µM | 16.5%
CC(C)(C)c1nc(-c2cccc(NS(=O)(=O)c3c(F)cccc3F)c2F)c(-c2ccnc(N)n2)s1 | radiometric | 1 µM | 82%
COc1cc(Cl)c(C(=O)N[C@@H](CN[C@H]2CC[C@@H](N)CC2)Cc2ccc(C#N)cc2)cc1-c1ccc(CN[C@H](C)c2ccc(C)cc2)o1 | – | 1 µM | 82%
O=C(Nc1cnn(-c2csc(C(=O)NC3COC3)c2)c1)Nc1ccccc1Cl | – | 5 µM | 95.2%
CC(C)(C)c1nc2c(s1)c1nc(N)ncc1c1ccc(NS(=O)(=O)c3c(F)cccc3F)c(F)c12 | radiometric | 1 µM | 95%
CCN(CC)c1ccc(C2=NNC(=O)CC2C)cc1[N+](=O)[O-] (stereo not shown) | – | 10 µM | 99%
CC(C)(O)[C@H]1CC[C@H](Nc2ccc3ncc(-c4cccc(C(F)(F)F)c4)n3n2)CC1 | – | 1 µM | 91.5%
Cc1[nH]c(/C=C2\C(=O)Nc3ccc(F)cc32)c(C)c1C(=O)N[C@H]1CCN(C(=O)N(C)C)C1 | – | 0.1 µM | 10%
COc1ccc(C=NNC(=O)c2sc(Nc3ccccc3)c(C(=O)Nc3ccc(OC)cc3)c2NC(C)=O)cc1 | – | 0.1 µM | 79.4%
